From ChEMBL document CHEMBL1138493, “Synthesis and modeling of new benzofuranone histone deacetylase inhibitors that stimulate tumor suppressor gene expression” (J Med Chem, 2009)
Active and inactive are the calls of the source. The calls are words filed in the database; no cut-off is given here.

Legend:
[1] = biological target: Histone deacetylase (Homo sapiens) (UniProt Q13547+O15379+Q9UBN7+Q92769+Q9UQL6+Q8WUI4+Q9BY41+Q96DB2+P56524+Q9UKV0+Q969S8); experiment: Inhibition of HDAC in human NCI-H661 cells assessed as induction of histone H4 acetylation at 3 uM after 6 hrs by Western blot analysis; format: cell-based
Outline: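 NCI-H661 cells exposed to compound for 6 h, then lysed and probed by Western blot for acetylated histone H4, with tubulin acetylation blotted alongside. Blots shown are representative of three independent experiments.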

NCI-H661 [2] = experiment: Antiproliferative activity against human NCI-H661 cells after 48 hrs by XTT assay; format: functional, cell-based; details: NCI-H661, 48 h
NCI-H661 [3] = experiment: Increase in E-cadherin mRNA expression in human NCI-H661 cells at 300 nM by qRT-PCR relative to control; format: functional
NCI-H661 [4] = experiment: Increase in semaphoring 3F mRNA expression in human NCI-H661 cells at 300 nM by qRT-PCR relative to control; format: functional

CC(/C=C/C(=O)NO)=C\C1(C)Oc2ccccc2C1=O (centres undefined)
Activity [1]: Active

CC(/C=C/C(=O)NO)=C\[C@@H](C)C(=O)c1ccc(N(C)C)cc1 [TRICHOSTATIN]
IC50 (NCI-H661 [2]): 100 nM
fold change (FC) (NCI-H661 [3]): 50
fold change (FC) (NCI-H661 [4]): 4
